Measurements reported in ChEMBL document CHEMBL4014339, “Discovery of 1,4-Benzodiazepine-2,5-dione (BZD) Derivatives as Dual Nucleotide Binding Oligomerization Domain Containing 1/2 (NOD1/NOD2) Antagonists Sensitizing Paclitaxel (PTX) To Suppress Lewis Lung Carcinoma (LLC) Growth in Vivo” (J Med Chem, 2017).

Columns and labels:
Assay type in all cases: cell-based
[1] = target: T1, Nucleotide-binding oligomerization domain-containing protein 2 (Homo sapiens, UniProt Q9HC29); experiment: Antagonist activity at human NOD2 expressed in HEK-Blue cells assessed as inhibition of MDP-stimulated cell activation preincubated for 3 hrs followed by MDP addition measured after 20 hrs by SEAP reporter gene assay
Summary of the method: (§1)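 HEK-Blue hNOD1 or hNOD2 cells preincubated with compound 3 h, then stimulated 20 h with C12-iE-DAP 50 ng/mL (NOD1) or MDP 100 ng/mL (NOD2); SEAP in supernatant quantified. Primary screen at 10 μM, hits repeated in triplicate; IC50 from dose-response, mean ± SD (n = 3), only for compounds reaching ≥50% inhibition at the screening concentration.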

[2] = target: T2, Nucleotide-binding oligomerization domain-containing protein 1 (Homo sapiens) (UniProt Q9Y239); experiment: Antagonist activity at human NOD1 expressed in HEK-Blue cells assessed as inhibition of C12-iE-DAP-stimulated cell activation at 10 uM preincubated for 3 hrs followed by C12-iE-DAP addition measured after 20 hrs by SEAP reporter gene assay; summary of the method: as §1
T2 sequence (whole entry): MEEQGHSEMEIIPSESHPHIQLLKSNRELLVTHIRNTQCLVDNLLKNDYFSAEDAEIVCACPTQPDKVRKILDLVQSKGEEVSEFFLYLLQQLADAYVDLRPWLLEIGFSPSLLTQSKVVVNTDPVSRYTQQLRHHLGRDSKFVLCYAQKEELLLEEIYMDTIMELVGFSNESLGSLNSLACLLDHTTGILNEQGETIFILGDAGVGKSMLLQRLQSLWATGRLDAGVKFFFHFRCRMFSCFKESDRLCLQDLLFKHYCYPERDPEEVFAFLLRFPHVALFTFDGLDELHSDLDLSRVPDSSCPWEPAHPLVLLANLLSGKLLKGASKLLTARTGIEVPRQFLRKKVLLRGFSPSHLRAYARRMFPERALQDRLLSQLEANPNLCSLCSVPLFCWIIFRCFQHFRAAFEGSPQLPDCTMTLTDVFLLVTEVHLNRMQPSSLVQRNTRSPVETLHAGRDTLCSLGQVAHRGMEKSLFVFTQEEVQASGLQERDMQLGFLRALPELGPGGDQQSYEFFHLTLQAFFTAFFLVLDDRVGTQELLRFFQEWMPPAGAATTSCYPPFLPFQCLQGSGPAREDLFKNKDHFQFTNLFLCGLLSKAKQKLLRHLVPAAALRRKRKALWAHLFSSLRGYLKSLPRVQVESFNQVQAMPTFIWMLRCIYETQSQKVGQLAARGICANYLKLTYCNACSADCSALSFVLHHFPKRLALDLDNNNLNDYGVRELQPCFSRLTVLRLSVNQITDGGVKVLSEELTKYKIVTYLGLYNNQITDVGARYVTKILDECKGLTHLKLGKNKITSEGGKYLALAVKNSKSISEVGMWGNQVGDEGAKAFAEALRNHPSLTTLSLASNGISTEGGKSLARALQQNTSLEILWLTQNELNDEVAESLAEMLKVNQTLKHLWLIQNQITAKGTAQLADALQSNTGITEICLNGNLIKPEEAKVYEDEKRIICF

[3] = target: T2, Nucleotide-binding oligomerization domain-containing protein 1 (Homo sapiens); experiment: Antagonist activity at human NOD1 expressed in HEK-blue cells assessed as inhibition of C12-iE-DAP-stimulated cell activation at 5 uM preincubated for 3 hrs followed by C12-iE-DAP addition measured after 20 hrs by SEAP reporter gene assay
[4] = target: T1, Nucleotide-binding oligomerization domain-containing protein 2; experiment: Antagonist activity at human NOD2 expressed in HEK-Blue cells assessed as inhibition of MDP-stimulated cell activation at 5 uM preincubated for 3 hrs followed by MDP addition measured after 20 hrs by SEAP reporter gene assay
[5] = target: T3, Nucleotide-binding oligomerization domain-containing protein 1 (Homo sapiens, UniProt Q9Y239); experiment: Antagonist activity at human NOD1 expressed in HEK-blue cells assessed as inhibition of C12-iE-DAP-stimulated cell activation preincubated for 3 hrs followed by C12-iE-DAP addition measured after 20 hrs by SEAP reporter gene assay; summary of the method: as §1
T3 sequence (Q9Y239 whole entry): T2 sequence (whole entry)

[6] = target: T1, Nucleotide-binding oligomerization domain-containing protein 2; experiment: Antagonist activity at human NOD2 expressed in HEK-Blue cells assessed as inhibition of MDP-stimulated cell activation at 10 uM preincubated for 3 hrs followed by MDP addition measured after 20 hrs by SEAP reporter gene assay; summary of the method: as §1

T1 sequence (Q9HC29 whole entry, the tested form may be a part): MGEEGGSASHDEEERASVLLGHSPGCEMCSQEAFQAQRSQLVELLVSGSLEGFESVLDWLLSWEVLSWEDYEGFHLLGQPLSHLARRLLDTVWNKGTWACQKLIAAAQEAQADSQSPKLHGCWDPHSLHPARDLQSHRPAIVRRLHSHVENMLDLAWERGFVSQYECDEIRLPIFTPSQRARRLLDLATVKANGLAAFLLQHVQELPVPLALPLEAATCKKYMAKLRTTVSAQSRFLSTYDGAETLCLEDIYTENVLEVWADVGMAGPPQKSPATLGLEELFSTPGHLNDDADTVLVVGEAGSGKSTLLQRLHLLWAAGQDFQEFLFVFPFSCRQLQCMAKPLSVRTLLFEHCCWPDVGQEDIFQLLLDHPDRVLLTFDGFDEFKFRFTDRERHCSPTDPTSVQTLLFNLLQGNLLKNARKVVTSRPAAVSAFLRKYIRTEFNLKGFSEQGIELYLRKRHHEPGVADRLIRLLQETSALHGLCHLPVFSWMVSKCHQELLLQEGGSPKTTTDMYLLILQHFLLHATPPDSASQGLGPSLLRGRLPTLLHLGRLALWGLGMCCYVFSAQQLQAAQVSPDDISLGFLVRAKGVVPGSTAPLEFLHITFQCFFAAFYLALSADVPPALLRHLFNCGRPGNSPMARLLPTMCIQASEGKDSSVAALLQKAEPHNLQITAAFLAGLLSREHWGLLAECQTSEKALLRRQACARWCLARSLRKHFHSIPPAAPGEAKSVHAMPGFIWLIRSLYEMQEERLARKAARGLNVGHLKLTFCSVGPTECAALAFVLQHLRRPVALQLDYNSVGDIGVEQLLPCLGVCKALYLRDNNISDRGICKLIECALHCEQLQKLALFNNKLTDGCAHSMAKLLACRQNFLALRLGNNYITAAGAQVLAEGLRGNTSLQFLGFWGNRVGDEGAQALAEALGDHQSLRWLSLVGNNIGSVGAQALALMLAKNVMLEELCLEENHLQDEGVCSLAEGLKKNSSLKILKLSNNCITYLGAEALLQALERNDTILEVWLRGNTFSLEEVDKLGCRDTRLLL

Row | Structure (SMILES) | IC50 [1] | inhibition [2] | inhibition [3] | inhibition [4] | IC50 [5] | inhibition [6]
1 | COC(=O)CC[C@H]1NC(=O)c2cc(Oc3cccc(N(C)C)c3)c(NC(=O)COCc3ccc(F)cc3)cc2NC1=O | 3.1 µM | 46.4% | 73.7% | 63.1% | 2.36 µM | 71.4%
2 | C[C@@H]1NC(=O)c2cc(Oc3cccc(N(C)C)c3)c(NC(=O)COCc3ccc(C(F)(F)F)cc3)cc2NC1=O | 0.94 µM | – | 73.8% | 64.5% | 1.93 µM | –
3 | COC(=O)CC[C@H]1NC(=O)c2cc(Oc3cc(N(C)C)cc(Cl)c3Cl)c(NC(=O)COCc3ccccc3)cc2NC1=O | – | 1.4% | -5.19% | 9.23% | – | 6.85%
4 | COC(=O)CC[C@H]1NC(=O)c2cc(Oc3cccc(N(C)C)c3)c(NC(=O)COCc3ccc(Cl)cc3)cc2NC1=O | 1.24 µM | 90.6% | 90.7% | 86.3% | 0.61 µM | 90.7%
5 | COC(=O)CC[C@H]1NC(=O)c2cc(Oc3cccc(N(C)C)c3Cl)c(NC(=O)COCc3ccccc3)cc2NC1=O | – | 44.2% | 55.8% | 44.6% | – | 46%
6 | COC(=O)CC[C@H]1NC(=O)c2cc(Oc3cccc(N(C)C)c3)c(NC(=O)COCc3cccc(Br)c3)cc2NC1=O | 2.28 µM | 89.6% | 82.9% | 65.9% | 1.33 µM | 86.7%
7 | COC(=O)CC[C@H]1NC(=O)c2cc(Oc3cccc(N(C)C)c3)c(NC(=O)COCc3ccc(F)c(F)c3)cc2NC1=O | 1.7 µM | 89% | 83.7% | 83.5% | 1.16 µM | 91.2%
8 | CCCCNC(=O)CC[C@H]1NC(=O)c2cc(Oc3cccc(N(C)C)c3)c(NC(=O)COCc3ccccc3)cc2NC1=O | 2.88 µM | 86% | 81.8% | 60.5% | 1.29 µM | 71.6%
9 | COC(=O)CC[C@H]1NC(=O)c2cc(Oc3cccc(N(C)C)c3)c(NC(=O)COCc3ccc(C(F)(F)F)cc3)cc2NC1=O | 0.87 µM | 90.7% | 89.8% | 89% | 0.94 µM | 91.9%
10 | COC(=O)CC[C@H]1NC(=O)c2cc(Oc3cccc(N4CCCC4)c3)c(NC(=O)COCc3ccc(Cl)cc3)cc2NC1=O | 1.5 µM | 86.6% | 80.9% | 86% | 1.39 µM | 94%
11 | COC(=O)CC[C@H]1NC(=O)c2cc(Oc3cccc(N(C)C)c3)c(NC(=O)COCc3ccc(OC)cc3)cc2NC1=O | 9.51 µM | 21.6% | 8.57% | 34.1% | – | 56.5%
12 | COC(=O)CC[C@H]1NC(=O)c2cc(Oc3cc(N(C)C)ccc3Cl)c(NC(=O)COCc3ccccc3)cc2NC1=O | – | 29.3% | 24.8% | 11% | – | 7.26%
13 | CCN(CC)C(=O)CC[C@H]1NC(=O)c2cc(Oc3cccc(N(C)C)c3)c(NC(=O)COCc3ccccc3)cc2NC1=O | 3.41 µM | 80.8% | 80.5% | 60.8% | 1.27 µM | 76.9%
14 | CN(C)c1cccc(Oc2cc3c(cc2NC(=O)COCc2ccccc2)NC(=O)[C@@H](CCC(=O)N2CCCCC2)NC3=O)c1 | 2.99 µM | 86.7% | 82.8% | 63.3% | 1.11 µM | 80.6%
15 | CCCCCCCCCCCCNC(=O)CC[C@H]1NC(=O)c2cc(Oc3cccc(N(C)C)c3)c(NC(=O)COCc3ccccc3)cc2NC1=O | – | 48.2% | 37.1% | 29.1% | – | 23.1%
16 | COC(=O)CC[C@H]1NC(=O)c2cc(Oc3cccc(N(C)C)c3)c(NC(=O)COCc3ccc(Br)cc3)cc2NC1=O | 1.19 µM | 93.9% | 91% | 85% | 0.58 µM | 95.2%
17 | COC(=O)CC[C@H]1NC(=O)c2cc(Oc3cc(N(C)C)c(Cl)c(Cl)c3Cl)c(NC(=O)COCc3ccccc3)cc2NC1=O | – | 11.1% | 16.2% | 11.1% | – | 17.4%
18 | CN(C)C(=O)CC[C@H]1NC(=O)c2cc(Oc3cccc(N(C)C)c3)c(NC(=O)COCc3ccccc3)cc2NC1=O | – | 68% | 43.1% | 31% | 4.95 µM | 35.5%
19 | COC(=O)CC[C@H]1NC(=O)c2cc(Oc3cccc(N(C)C)c3)c(NC(=O)COCc3ccc(C#N)cc3)cc2NC1=O | 2.51 µM | 59.6% | 65.4% | 72.8% | 3.99 µM | 67.9%
20 | COC(=O)CC[C@H]1NC(=O)c2cc(Oc3cccc(N(C)C)c3)c(NC(=O)COCc3ccc(C(C)(C)C)cc3)cc2NC1=O | 2.39 µM | 73.3% | 67.7% | 75.2% | 1.96 µM | 75.7%
21 | CN(C)c1cccc(Oc2cc3c(cc2NC(=O)COCc2ccc(Cl)cc2)NC(=O)[C@@H](CCC(=O)N2CCCCC2)NC3=O)c1 | 0.9 µM | 85.2% | 82.9% | 91.2% | 1.06 µM | 96.7%
22 | COC(=O)CC[C@H]1NC(=O)c2cc(Oc3cccc(N(C)C)c3)c(NC(=O)COCc3ccc(F)cc3Cl)cc2NC1=O | – | 38.6% | 20.1% | 12.8% | – | 13.5%
23 | COC(=O)CC[C@H]1NC(=O)c2cc(Oc3cccc(N(C)C)c3)c(NC(=O)COCc3cccc(Cl)c3)cc2NC1=O | 2.08 µM | 81.8% | 76.7% | 71.5% | 1.29 µM | 84.1%
24 | CCCNC(=O)CC[C@H]1NC(=O)c2cc(Oc3cccc(N(C)C)c3)c(NC(=O)COCc3ccc(Br)cc3)cc2NC1=O | – | 50.5% | 50.2% | 40.3% | – | 31%
25 | COC(=O)CC[C@H]1NC(=O)c2cc(Oc3cccc(N(C)C)c3Cl)c(NC(=O)COCc3ccc(Cl)cc3)cc2NC1=O | – | 0.08% | 21.9% | 15.7% | – | 15.7%
26 | COC(=O)CC[C@H]1NC(=O)c2cc(Oc3cccc(N(C)C)c3)c(NC(=O)COCc3ccc4ccccc4c3)cc2NC1=O | 1.58 µM | – | 77.7% | 70.9% | 1.61 µM | –
27 | CCCNC(=O)CC[C@H]1NC(=O)c2cc(Oc3cccc(N(C)C)c3)c(NC(=O)COCc3ccc(Cl)cc3)cc2NC1=O | – | 47.6% | 52.9% | 37.6% | – | 44.6%
28 | COC(=O)CC[C@@H]1NC(=O)c2cc(Oc3cccc(N(C)C)c3)c(NC(=O)COCc3ccc(C(F)(F)F)cc3)cc2NC1=O | 0.59 µM | – | 89.6% | 87.8% | 0.58 µM | –
29 | COC(=O)CC[C@H]1NC(=O)c2cc(Oc3cc(Cl)cc(N(C)C)c3)c(NC(=O)COCc3ccccc3)cc2NC1=O | 5.05 µM | 4.89% | 47.1% | 54.9% | – | 56.5%
30 | CCCNC(=O)CC[C@H]1NC(=O)c2cc(Oc3cccc(N(C)C)c3)c(NC(=O)COCc3ccc(F)cc3)cc2NC1=O | – | 80.1% | 68% | 30.8% | 2.81 µM | 48.8%
